Bioassay records as filed in PubChem.
This is a sample that favours compounds with a hit; in the whole collection about 2.8% have one here.
NR3A LBD binder: modulators (binders) of human NR3A ligand-binding domain. NR3A LBD differential scanning fluorimetry, Tm shift; 0% = protein alone, 100% = glycine-bound protein. Tm shift relative to glycine control, % at 25 µM. actives 2.5% (n = 340,000);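 active = melting temperature shift of at least 10% of the positive control shift, at one fixed dose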
T cell modulator: T cell immune modulation candidate; 2C CD8+ T cell-vesicle binding, flow cytometry; active compounds read low; response (vesicle binding), % at 7 µM; actives 0.068% (n = 330,000); AID 2052;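 active = response, share of CD8 T cells binding vesicles, and their 90th percentile fluorescence all below set limits, cut at about 80% in these data, passing the limit was not always enough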;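 also: values below 100% mean blocked vesicle binding to the CD8+ T cells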
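Benchmarks: naked versus QL9-loaded vesicles / Assay system: purified 2C TCR transgenic mouse naive CD8+ T cells / Technique: high-throughput flow cytometry with anti-B7-1 and anti-CD8 staining / Timing: Cell–vesicle co-incubation 1.5 h at 37 °C, staining 20 min on ice / Read-out: percent CD8+ FL2 mean versus row control / Probe or stimulus: QL9-loaded Drosophila micro-vesicles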
JMJD2C inh: blocks human GASC-1 demethylase activity; Q9H3R0; GST-JMJD2C(1-420) H3K9me3 demethylation, DELFIA europium; inhibition, % at 2.35 µM; actives 0.069% (n = 330,000);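 active = more than half of a compound's replicate wells show inhibition beyond 50%, single wells judged on their own value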;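 also: signal counts dimethyl H3K9 product captured on neutravidin plate; 0% = median of DMSO wells and 100% = 0.3 times that DMSO median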
Rtt109 HAT inh: blocks Candida albicans Rtt109/Vps75 acetyltransferase activity; Q5AAJ8; purified Rtt109/Vps75, ThioGlo CoA-SH fluorescence, 4 h; inhibition, % at 34.9 µM; actives 0.16% (n = 330,000);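 active = inhibition of at least 50% in every replicate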
Target sequence (Q5AAJ8 whole entry, looked up): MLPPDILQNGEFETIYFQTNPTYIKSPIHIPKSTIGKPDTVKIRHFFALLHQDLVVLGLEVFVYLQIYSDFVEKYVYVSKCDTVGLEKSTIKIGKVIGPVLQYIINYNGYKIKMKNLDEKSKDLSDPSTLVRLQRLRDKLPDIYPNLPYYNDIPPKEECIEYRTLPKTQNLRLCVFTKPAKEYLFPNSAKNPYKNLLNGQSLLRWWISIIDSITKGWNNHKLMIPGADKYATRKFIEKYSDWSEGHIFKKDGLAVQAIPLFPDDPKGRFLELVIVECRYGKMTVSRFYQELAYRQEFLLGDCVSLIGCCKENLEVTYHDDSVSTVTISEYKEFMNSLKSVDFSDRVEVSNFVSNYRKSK
* marks the source's active call; other numbers are inactive results; i = inactive; ? = inconclusive; / = no result given.

SMILES | NR3A LBD binder | T cell modulator | JMJD2C inh | Rtt109 HAT inh
CCCCCn1ccc(=N)cc1 | 11* | 408 | -10 | 9
COc1ccc(NC(=S)NC(NC(=O)c2ccccc2Cl)C(Cl)(Cl)Cl)c([N+](=O)[O-])c1 (stereo unspecified) | 10 | 408 | 14 | 9
O=C(COc1ccc(-c2nnco2)cc1)N1CCOCC1 | 0 | 167 | 0 | 4
Cc1c(C(=O)N2CC(C)OC(C)C2)[nH]c2ccc(Br)cc12 (stereo unspecified) | 3 | 229 | -3 | 7
c1ccc(-c2nc(-c3ccco3)cs2)nc1 | 2 | 285 | 56* | -4
O=c1[nH]c2cc3c(cc2cc1CN(CCc1ccccc1)C(=S)NCCCN1CCOCC1)OCCO3 | -1 | / | / | -14
CC(=O)Nc1ccc(C(F)(F)F)cc1Cl | -1 | 433 | 1 | -6
COc1ccc(N2CCN(C(=O)COc3ccc(S(=O)(=O)N4CCOCC4)cc3C)CC2)cc1 | -1 | 448 | 9 | 3
Cc1ccc(-c2csc(NC(=O)C3=NN(C4CCS(=O)(=O)C4)C(=O)CC3)n2)cc1 (stereo unspecified) | 1 | 476 | 31 | 2
O=C(NN1C(=O)/C(=C/c2cccc(O)c2)SC1=S)c1ccccc1O | 23* | 316 | 0 | 31
CSc1nc2ccc(NC(=O)c3cccs3)cc2s1 | 20* | 399 | 14 | 2
COc1cc(NC(=O)c2ccc(-c3cccc(F)c3)o2)ccc1NC(=O)c1ccccc1Cl | 23* | 312 | / | 3
O=C(NC(=S)NC(CO)Cc1ccccc1)c1ccc(F)cc1 (stereo unspecified) | 2 | 368 | 2 | -4
CCN1C(=O)S/C(=C/c2ccc(Oc3ccc([N+](=O)[O-])cn3)c(OC)c2)C1=O | 1 | 275 | -1 | -1
CCC[C@@H]1Cc2ccccc2N1C(C)=O | -1 | 131 | 2 | -5
O=C(Nc1cccc(NC(=O)c2cccs2)c1)c1ccc2c(c1)OCO2 | 7 | 279 | 1 | 16
CC1Cc2ccccc2N1S(=O)(=O)c1cccc(C(=O)NCCCO)c1 (stereo unspecified) | 4 | 133 | -22 | 4
COc1ccccc1NS(=O)(=O)c1cc([N+](=O)[O-])ccc1N/N=C/c1c[nH]c2ccccc12 | 23* | 729 | 43 | 7
c1ccc(OCCSc2nc3ccccc3o2)cc1 | 1 | 862 | 4 | -6
Cc1cc(Nc2ccccc2)n(C(=O)c2ccccc2)n1 | 18* | 212 | -8 | 3
Cc1ccc(-c2cc(-c3ccc(C)cc3O)[nH]n2)cc1 | 3 | 253 | -8 | 6
Cc1ccc(C(=O)NCCNC(=O)COc2ccccc2Cl)cn1 | -2 | 438 | 2 | 51*
Cc1nn(-c2ccccc2)c(Cl)c1/C=N/NC(=O)c1ccccc1NS(=O)(=O)c1cccs1 | 16* | 331 | 9 | 16
Cc1cccc(NC(=O)c2nc[nH]c2C(=O)NCCCCCCNC(=O)c2[nH]cnc2C(=O)Nc2cccc(C)c2)c1 | 4 | 268 | 6 | -3
Cc1cc2c(cc1C)CSC(c1ccccc1O)SC2 | 12* | 766 | -8 | 10
SMILES | NR3A LBD binder | T cell modulator | JMJD2C inh | Rtt109 HAT inh
CCOC(=O)C1=NOC(CNC(=O)C2=NOC(CNC(=O)c3c(-c4ccccc4Cl)noc3C)C2)C1 (stereo unspecified) | -3 | 123 | 21 | 3
O=C(COc1ccccc1Cl)NCCNC(=O)c1cccnc1 | -2 | 971 | -17 | -1
N#CCC(=O)Nc1ccc(C(=O)OCC(=O)Nc2ccc3ccccc3c2)cc1 | 30* | 320 | 4 | 1
Cc1cccc(C(=O)Nc2ccc(C(=O)Nc3ccc(O)cc3)cc2)c1 | 38* | 454 | 8 | 1
COc1ccc(N(C(=O)c2snc(C(N)=O)c2N)C(CC(C)C)C(=O)NCC2CCCO2)cc1 (stereo unspecified) | -2 | 212 | 6 | -32
C/C(=N\NC(=S)NCCc1ccccc1)c1ccc(Cl)cc1Cl | -2 | 338 | 22 | 6
Cc1ccccc1NCC(=O)N/N=C\C=C\c1cccc([N+](=O)[O-])c1 | 15* | 378 | -2 | /
NC(=O)c1cccc(NC(=O)Nc2ccc(Cl)cc2)c1 | 24* | 259 | 3 | 4
CCCCN(C(=O)c1cc(CN2C(=O)c3ccccc3C2=O)ccc1OC)c1c(N)n(CC(C)C)c(=O)[nH]c1=O | 1 | / | / | 9
C=CCn1c(SCC(=O)Nc2ccc(O)cc2)nc2sc(CC)cc2c1=O | 33* | 218 | 3 | -8
CCN(CC(=O)NCC1CCCO1)S(=O)(=O)c1ccc(Cl)cc1 (stereo unspecified) | -1 | 251 | 50* | -5
CC(=O)Nc1ccc(C(=O)Nc2ccc(S(=O)(=O)N3CCOCC3)cc2)cc1 | 31* | 174 | -3 | 0
Cc1ccc(C(C)C)c(OCc2nn(CC(=O)c3ccc(OC(F)F)cc3)c3[n+]2CCCCC3)c1 | 6 | 383 | -26 | ?
Cc1ccc2nc(-c3ccc(NS(=O)(=O)c4ccc(F)cc4)cc3)sc2c1 | 31* | 263 | 3 | 2
N#CCC(=O)Nc1ccc(C(=O)NCCc2c[nH]c3ccccc23)cc1 | 18* | 136 | 12 | -1
CC1(c2ccc(Cl)cc2)NC(=O)N(CC(=O)Nc2ccc(N3CCCCC3)cc2)C1=O (stereo unspecified) | -1 | 233 | -2 | -4
C[C@H](CO)N1C[C@H](C)[C@@H](CN(C)C(=O)Nc2ccc(C(F)(F)F)cc2)Oc2c(NC(=O)Cc3ccccc3)cccc2C1=O | -3 | 404 | -22 | 14
COc1ccc(CN2CCCCC2C)cc1C (stereo unspecified) | 1 | 492 | 26 | 0
Cc1ccc(NC(=O)COC(=O)c2ccccc2Nc2ccccc2)cc1 | -2 | 166 | 2 | -8
COc1cccc(/C=C/C(=O)Nc2cccc(C(C)=O)c2)c1OC | 15* | 162 | -5 | 1
COc1cc(OC)c(C(=O)NNC(=O)CN(C)S(=O)(=O)c2ccc(Cl)cc2)cc1OC | 35* | 614 | -3 | -1
Cc1cccc(N=Nc2c(N)n[nH]c2-c2ccc(Cl)cc2)c1 | 34* | 512 | -1 | -3
Cc1ccc(C(=O)Nc2ccc(Br)c(C(F)(F)F)c2)cc1 | 10* | 265 | -1 | -1
Cc1ccc(S(=O)(=O)N2CCN(C(=O)C3=COCCO3)CC2)cc1C | -1 | 372 | -4 | 13
COc1cc(OC)cc(C(=O)Nc2ccc(Nc3ccccc3)cc2)c1 | 0 | 312 | -5 | 0
O=C(Nc1nc2cc3c(cc2s1)OCCO3)C1=COCCO1 | 11* | 168 | -1 | 10
COc1cc(SC#N)ccc1N=Cc1c(C)[nH]n(-c2ccc(Cl)cc2)c1=O | -3 | 416 | -7 | -1
COc1ccccc1NC(=O)Nc1nc(CC(=O)Nc2cccc(F)c2)cs1 | 28* | 240 | -4 | ?
